Tests used:
MDA-MB-468 [1] = assay: Selectivity ratio of IC50 for human MDA-MB-468 cells under aerobic condition to IC50 for human MDA-MB-468 cells under hypoxic condition
In short: (§1)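 Hypoxic cytotoxicity ratio: aerobic IC50 divided by anoxic IC50 in the same cell line (MDA-MB-468 or SW620).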

MDA-MB-468 [2] = assay: Cytotoxicity against human MDA-MB-468 cells incubated for 4 hrs under aerobic condition followed by compound washout and measured after 5 days by SRB assay; type: cell-based
In short: (§2)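 Antiproliferative IC50 in MDA-MB-468 triple-negative breast or SW620 colon cancer cells, exposed under aerobic or anoxic conditions; mean ± std dev, n = 3.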

SW-620 [3] = assay: Cytotoxicity against human SW620 cells incubated for 4 hrs under hypoxic condition followed by compound washout and measured after 5 days by SRB assay; type: functional, cell-based; in short: as §2
SW-620 [4] = assay: Cytotoxicity against human SW620 cells incubated for 4 hrs under aerobic condition followed by compound washout and measured after 5 days by SRB assay; type: cell-based; in short: as §2
SW-620 [5] = assay: Selectivity ratio of IC50 for human SW620 cells under aerobic condition to IC50 for human SW620 cells under hypoxic condition; in short: as §1
MDA-MB-468 [6] = assay: Cytotoxicity against human MDA-MB-468 cells incubated for 4 hrs under hypoxic condition followed by compound washout and measured after 5 days by SRB assay; type: functional, cell-based; in short: as §2
[7] = Ratio of test compound IC50 to floxuridine IC50 for human SW620 cells incubated for 4 hrs under aerobic condition followed by compound washout and measured after 5 days by SRB assay; type: ADME, cell-based, SW-620; conditions: read-out: Ratio IC50
In short: (§3)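 Deactivation ratio: aerobic antiproliferative IC50 of the prodrug divided by aerobic IC50 of the parent cytotoxin control (floxuridine). IC50 values were means ± std dev, n = 3, determined in MDA-MB-468 triple-negative breast or SW620 colon cancer cells.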

[8] = Electrochemical behavior of the compound assessed as one-elctron reduction potential at 50 uM in pH 7 deaerated phosphate buffered by pulse radiolysis
[9] = Ratio of test compound IC50 to floxuridine IC50 for human MDA-MB-468 cells incubated for 4 hrs under aerobic condition followed by compound washout and measured after 5 days by SRB assay; type: ADME, cell-based; conditions: read-out: Ratio IC50; in short: as §3
[10] = Electrochemical behavior of the compound assessed as one-elctron reduction potential at 0.42 uM in tert-butanol by pulse radiolysis
[11] = Ratio of test compound IC50 to melphalan IC50 for human SW620 cells incubated for 4 hrs under aerobic condition followed by compound washout and measured after 5 days by SRB assay; type: ADME, cell-based, SW-620; conditions: read-out: Ratio IC50
In short: (§4)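 Deactivation ratio: aerobic IC50 of the prodrug divided by the aerobic IC50 of the parent control cytotoxin, in the same cell line (MDA-MB-468 or SW620).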

[12] = Ratio of test compound IC50 to melphalan IC50 for human MDA-MB-468 cells incubated for 4 hrs under aerobic condition followed by compound washout and measured after 5 days by SRB assay; type: ADME, cell-based; conditions: read-out: Ratio IC50; in short: as §4
[13] = Aqueous solubility of the compound; type: physicochemical; conditions: buffer

SMILES	Ratio IC50 (MDA-MB-468 [1])	IC50 (MDA-MB-468 [2]) [µM]	IC50 (SW-620 [3]) [µM]	IC50 (SW-620 [4]) [µM]	Ratio IC50 (SW-620 [5])	IC50 (MDA-MB-468 [6]) [µM]	selectivity ratio at 4 h [7]	Activity [8] [mV]	selectivity ratio at 4 h [9]	Activity [10] [mV]	selectivity ratio at 4 h [11]	selectivity ratio at 4 h [12]	solubility [13]
O=c1[nH]c(=O)n([C@H]2C[C@H](O)[C@@H](CO)O2)cc1F [FLOXURIDINE]	<1	27.4	1.48	0.96	<1	45.5	–	–	–	–	–	–	–
N[C@@H](Cc1ccc(N(CCCl)CCCl)cc1)C(=O)O [MELPHALAN]	1.2	1	1.22	1.81	1.5	0.81	–	–	–	–	–	–	–
Cc1cc(C)c(/C=C(\C(=O)OC[C@H]2O[C@@H](n3cc(F)c(=O)[nH]c3=O)C[C@@H]2O)c2ccccc2[N+](=O)[O-])[nH]1	<1	83.9	14	18.7	1.3	248	19.4	-509	3.1	–	–	–	–
Cn1c(COP(=O)(NCCBr)NCCBr)cnc1[N+](=O)[O-] [EVOFOSFAMIDE]	710	4.4	0.052	20.6	396	0.0062	–	–	–	–	–	–	–
Cc1cc(C)c(/C=C(\C(=O)Nc2ccc(N(CCO)CCO)cc2)c2ccccc2[N+](=O)[O-])[nH]1	–	–	–	–	–	–	–	–	–	-550	–	–	–
Cc1cc(C)c(/C=C(\C(=O)Nc2ccc(N(CCCl)CCCl)cc2)c2ccccc2[N+](=O)[O-])[nH]1	1.1	8.31	12.7	11.5	<1	7.38	–	–	–	–	6.3	8.3	Insoluble
Nc1n[n+]([O-])c2ccccc2[n+]1[O-] [TIRAPAZAMINE]	81	105	1.2	91	76	1.3	–	–	–	–	–	–	–

Source: ChEMBL document CHEMBL4392826, “Prototyping kinase inhibitor-cytotoxin anticancer mutual prodrugs activated by tumour hypoxia: A chemical proof of concept study” (Bioorg Med Chem Lett, 2019)
